# A selection: hits, their analogues and other compounds. The true share with any hit is near 1.6%.
# HKDC1 inhibitor = HKDC1 hexokinase inhibitors, primary screen, biochemical, fluorescence, uHTS; Q2TB90; recombinant HKDC1, G6PDH/diaphorase resazurin coupled fluorescence; inhibition, % at 20 µM; 340,000 compounds, 0.16% hits;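 active means inhibition above about 35% when tested at 20 µM, limit read from the data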
#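 Test system: recombinant HKDC1 (HK5) hexokinase enzyme, produced in-house; Amount: enzyme 5 µg/mL final; Buffer or medium: Tris pH 8.0 buffer with MgCl2, Tween-20, BSA, BME; Reagent: glucose and ATP substrates; Doses: 20 µM test compound, 1% DMSO; Incubation: 90 min reaction incubation at room temperature, dark; Detection: resorufin fluorescence at 613 nm.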
# PKA-R2B activ = activators of PKA-R2B holoenzyme, primary screen, biochemical, fluorescence polarization, Cy5-IP20, human; cAMP-dependent protein kinase catalytic subunit beta (Homo sapiens) + cAMP-dependent …; PKA-R2B holoenzyme dissociation; R2B truncated from residue 108, S112A mutant; 0% DMSO only, 100% 113 µM cGMP; activation, % at 11.4 µM; 340,000 compounds, 0.079% hits;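 active means activation above a cutoff set at the mean over all compounds plus 3 SD, cut at about 18% in these data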;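 further: higher means more holoenzyme dissociation and a rise in polarization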
# ATG4B inhibitor = ATG4B protease inhibitors, primary screen, biochemical, fluorescence, uHTS. AID 504462, 2011. 340,000 compounds, 0.51% hits. ATG4B cleavage of LC3-PLA2, NBD-HPC fluorescence, 1 h. inhibition, % at 8.33 µM. Cysteine protease ATG4B (Homo sapiens), Q9Y4P1; in the data active means inhibition above about 40%
# Target sequence (Q9Y4P1 whole entry, looked up): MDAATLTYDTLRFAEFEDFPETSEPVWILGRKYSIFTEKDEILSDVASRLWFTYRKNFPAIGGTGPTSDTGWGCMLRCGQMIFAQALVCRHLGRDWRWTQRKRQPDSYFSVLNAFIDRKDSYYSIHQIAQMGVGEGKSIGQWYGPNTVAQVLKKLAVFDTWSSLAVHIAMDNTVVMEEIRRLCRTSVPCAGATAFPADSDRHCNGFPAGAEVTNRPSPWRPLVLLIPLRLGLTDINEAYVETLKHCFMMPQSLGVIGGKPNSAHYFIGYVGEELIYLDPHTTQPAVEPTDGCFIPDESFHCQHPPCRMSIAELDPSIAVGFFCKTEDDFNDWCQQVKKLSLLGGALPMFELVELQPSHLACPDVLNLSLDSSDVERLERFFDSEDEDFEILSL
# PKA-R1A activ = activators of PKA-R1A holoenzyme, primary screen, biochemical, fluorescence polarization, Cy5-IP20, bovine R1A, mouse PKAc | AID 504707, 2011 | activation, % at 11.4 µM | 340,000 compounds, 0.083% hits | PKA-R1A dissociation; scaled: DMSO 0%, 113 µM cGMP 100% | cAMP-dependent protein kinase type I-alpha regulatory subunit (Bos taurus) + …;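 active means percent activation above the mean of all tested compounds plus 3 SD, cut at about 19% in these data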;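 further: higher means more PKAc released from R1A so a rise in polarization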
# T cell modulator = modulators of CD8 T cell-vesicle binding, primary screen, mouse 2C CD8+ T cells, flow cytometry. 330,000 compounds, 0.068% hits. 2C CD8+ T cell-vesicle binding; stronger effect = lower value. response (vesicle binding), % at 7 µM;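 active means response, share of CD8 T cells binding vesicles, and their 90th percentile fluorescence all below set limits, cut at about 80% in these data, passing the limit was not always enough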;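 further: values below 100% mean blocked vesicle binding to the CD8+ T cells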
#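 System: murine 2C transgenic CD8+ T lymphocytes; also added: QL9-loaded Drosophila micro-vesicles; times: binding 1.5 h at 37 °C; measured by: flow cytometry, PE anti-B7-1 (FL2) versus Alexa647 anti-CD8 (FL8), PFA-fixed; control set: Peptide-free naked vesicles (low) and QL9 vesicles with 0.7% DMSO vehicle (high)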
# PfG6PD inh = PfG6PD enzyme inhibitors, primary screen, biochemical, fluorescence intensity, uHTS | glucose-6-phosphate dehydrogenase-6-phosphogluconolactonase (Plasmodium falciparum 3D7) | PfGluPho enzyme, NADPH resazurin-diaphorase fluorescence | inhibition, % at 20 µM | 350,000 compounds, 0.78% hits;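 active means inhibition reaching at least a set limit at 20 µM in the primary screen, cut at about 59% in these data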
# ATG4B conf = ATG4B protease inhibitors, retest, confirmation, biochemical, fluorescence, single concentration. shares compounds with ATG4B inhibitor. ATG4B protease fluorescent substrate cleavage assay. inhibition, % at 8.33 µM. 320 compounds, 92% hits; in the data active means inhibition above about 39%
# PLA2 ctr = PLA2 enzyme inhibition, counter-screen for ATG4B inhibitor project, biochemical, single concentration, uHTS hits; shares compounds with ATG4B inhibitor; purified PLA2, NBD-C6-HPC fluorescence, 45 min; inhibition, % at 8.33 µM; 1,600 compounds, 66% hits; AID 588402, 2011; in the data active means inhibition above about 50%
# Target sequence (P04054 whole entry, looked up): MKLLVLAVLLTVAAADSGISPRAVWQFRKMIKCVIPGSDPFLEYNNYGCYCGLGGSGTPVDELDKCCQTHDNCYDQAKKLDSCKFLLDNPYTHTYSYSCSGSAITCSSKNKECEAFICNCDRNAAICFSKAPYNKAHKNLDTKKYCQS
# Numbers stand for hits; - = inactive; . = not tested or not shown.
SMILES,HKDC1 inhibitor,PKA-R2B activ,ATG4B inhibitor,PKA-R1A activ,T cell modulator,PfG6PD inh,PLA2 ctr,others
Cc1ccc(C)c(S(=O)(=O)N2CCN(C(=O)c3sccc3C)CC2)c1,-,-,-,-,-,-,.,
C=CCN1C(c2ccc(Br)cc2)=CS/C1=C(/C#N)c1nnc(N2CCOCC2)n1-c1ccccc1,-,-,61,-,-,-,70,
CC(/C=C1\SC(=S)N(NC(=O)c2ccccc2C)C1=O)=C\c1ccccc1,-,-,-,-,-,-,.,
O=C(Nc1ccc(Cl)cc1)NC1CCCCC1Cc1ccco1 (stereo not drawn),-,-,69.5,-,-,-,80.1,
Nc1c(C(=O)Nc2ccccc2F)sc2nc(Cc3ccccc3)cc(C(F)(F)F)c12,-,-,66,-,-,-,-,
Clc1ccc2c(N/N=C/c3ccccc3Br)ccnc2c1,-,-,48,-,-,-,-,ATG4B conf=56
CCn1cc(C(=O)OCc2ccccc2)c(=O)c2ccc(C)nc21,-,-,-,-,-,-,.,
Cc1ccccc1NC(=S)Nc1cccc2cnccc12,-,-,-,-,-,-,.,
S=C(NCc1ccccc1)NC1CCCc2ccccc21 (stereo not drawn),-,.,78,.,-,-,78,
CCOC(=O)N/N=C/c1cn(CCCOc2ccc(C)cc2)c2ccccc12,-,-,41,-,-,-,-,
COc1cc(Br)ccc1C1CC(=O)C(C)C(c2ccc(Br)cc2OC)N1 (stereo not drawn),-,-,-,-,-,-,.,
CC(C)c1ccc2nc3sc(C(=O)N4CCc5ccccc5C4)c(N)c3cc2c1,-,-,52.1,-,-,-,-,ATG4B conf=53.7
CC(CCN1C(Nc2ccccc2)=NC[C@@H]1Cc1ccccc1)c1ccccc1 (stereo partly drawn),-,-,-,-,-,-,.,
Cc1ccc(NC(=S)Nc2ccc(OC(F)F)c(Cl)c2)cc1Cl,-,-,-,-,-,-,.,
CCc1ccc(S(=O)(=O)/N=C2\C=C(NS(=O)(=O)c3ccccc3)C(=O)c3ccccc32)cc1,-,-,-,-,.,-,.,
COc1ccc(OC)c(/C=C/c2ccnc3ccccc23)c1,-,-,-,-,.,-,.,
CCn1c(=O)n(CC)c2cc(N3CCCC3)c(NC(=O)c3cccc(Cl)c3)cc21,-,-,-,-,-,-,.,
CC(C)C[C@H](NC(=O)OC(C)(C)C)C(=O)N/N=C/C1=Cc2ccccc2OC1C (stereo partly drawn),-,-,42.4,-,-,-,-,ATG4B conf=69.1
CN1CCN(C(=O)CCCN2C(=O)/C(=C/c3ccccc3)SC2=S)CC1,-,-,-,-,-,-,.,
O=C1CCCC2=C1C1(CCCCC1)N=C(Nc1nc3ccccc3o1)N2,-,-,66.2,-,-,-,75.5,
S=C(NCc1ccc(Cl)cc1Cl)NC1CCCCC1,-,-,44.1,-,-,-,55.2,
CN(c1ccccc1)C1CCCCC1NS(=O)(=O)c1ccc(Cl)cc1 (stereo not drawn),-,-,56.7,-,-,-,64.4,
COc1cccc(OC)c1C(=O)Nc1cccc(-c2nc3ccccc3[nH]2)c1,-,-,53,-,-,-,62,
Cc1cc(/C=C(\C#N)C(=O)NCc2ccccc2)c(C)[nH]1,.,-,.,-,.,-,.,
O=C(Nc1ccc2nc(-c3ccc4nc[nH]c4c3)[nH]c2c1)c1cccs1,-,-,-,-,-,-,.,
SMILES,HKDC1 inhibitor,PKA-R2B activ,ATG4B inhibitor,PKA-R1A activ,T cell modulator,PfG6PD inh,PLA2 ctr,others
COc1cc(/C=C2\SC(=Nc3ccccc3)N(CCc3c[nH]c4ccccc34)C2=O)ccc1OC(C)C(=O)O (stereo not drawn),-,-,46.0,-,-,-,-,ATG4B conf=51.0
CCOc1ccc(N=C2NC(=O)CS2)cc1,-,-,-,-,-,-,.,
Cc1cc(=O)oc2cc(O[C@@H]3O[C@H](CO)[C@@H](O)[C@H](O)[C@H]3O)ccc12,-,-,-,-,-,-,.,
Cc1ccc(OC(=O)c2ccncc2)c(C)c1,-,-,-,-,-,-,.,
C=CCn1c(NS(=O)(=O)c2ccccc2)c(S(=O)(=O)c2ccc(C)cc2)c2nc3ccccc3nc21,-,-,-,-,-,-,.,
Cc1nn(CCCC(=O)Nc2cc(Oc3ccc(F)cc3)cc([N+](=O)[O-])c2)c(C)c1[N+](=O)[O-],-,-,56,-,-,-,60,
COc1ccc(-c2oc(NC(=O)CSc3ncn[nH]3)c(C#N)c2-c2ccc(OC)cc2)cc1,-,-,-,-,-,-,.,
CC(/C=C1\SC(=S)N(c2ccc(C(=O)O)cc2)C1=O)=C\c1ccccc1,-,-,52.2,-,-,-,-,ATG4B conf=44.0
CCOC(=O)c1sc(NC(=O)CSc2ccccn2)c(C#N)c1C,-,-,-,-,-,-,.,
Cc1cccc(C(C)C)c1NC(=O)COC(=O)CCC(=O)N(CC(C)C)c1c(N)n(CC(C)C)c(=O)[nH]c1=O,.,-,.,-,.,-,.,
CCN(CC(=O)N1CCc2ccccc2C1)S(=O)(=O)c1ccc2ccccc2c1,-,-,46,-,-,-,-,ATG4B conf=66
Cc1nn(-c2ccccc2)cc1C(c1c(N)[nH]c(=S)[nH]c1=O)c1c(N)[nH]c(=S)[nH]c1=O,-,-,46,-,-,-,-,
CCOc1ccccc1C=NNC(=O)C1CC1,-,-,-,-,.,-,.,
CC(=O)OCC1OC(n2cc(F)c(=O)[nH]c2=O)C(OC(C)=O)C1OC(C)=O (stereo not drawn),-,-,-,-,-,-,.,
CC(C)C1C(=O)N(Cc2cn(Cc3ccco3)nn2)CCS(=O)(=O)N1Cc1ccc(-c2ccc(F)cc2)cc1 (stereo not drawn),.,-,.,-,.,-,.,
CCCCN1C(=O)C2Cc3c([nH]c4ccccc34)CN2C1=S (stereo not drawn),-,-,45,-,-,-,80,
Cc1cc(C)c(-c2c(N)cc(Br)cc2Br)c(N)c1,-,-,57.1,-,.,-,65.2,
